According to ChEMBL document CHEMBL2385008, “Inducers of hypoxic response: marine sesquiterpene quinones activate HIF-1” (2013):
Calls of active or inactive are those of the source. No cut-off for these calls is given here.

Key:
MDA-MB-231 = assay: Cytotoxicity against human MDA-MB-231 cells assessed as growth inhibition at 3 to 30 uM after 48 hrs by SRB assay; format: functional, cell-based
Summary of the method: (§1)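 T47D or MDA-MB-231 breast tumor cells (DMEM/F12, 10% FBS, penicillin/streptomycin) plated in 96-well format and exposed to compound for 48 h. Viability read by sulforhodamine B staining and expressed as % inhibition relative to untreated control. One representative experiment in triplicate, mean with SD.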

T47D [1] = assay: Activation of HIF-1 (unknown origin) transfected in human T47D cells at 3 to 30 uM after 16 hrs by luciferase reporter gene assay; format: cell-based
Summary of the method: (§2)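 T47D breast tumor cells grown in DMEM/F12 with L-glutamine, 10% FBS and penicillin/streptomycin, transfected with HIF-1 reporter pHRE3-TK-Luc; compound exposure 16 h. Luciferase activity normalized to untreated control as relative luciferase activity; 1,10-phenanthroline used as HIF-1 activator control. Mean + SD, n = 4.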

T47D [2] = assay: Cytotoxicity against human T47D cells assessed as growth inhibition at 3 to 30 uM after 48 hrs by SRB assay; format: functional, cell-based; summary of the method: as §1
T47D [3] = assay: Cytotoxicity against human T47D cells assessed as growth inhibition at 30 uM after 48 hrs by SRB assay relative to control; format: functional; conditions: read-out: GI; summary of the method: as §1
T47D (Homo sapiens) = assay: Activation of HIF-1 in human T47D cells assessed as increase in VEGF production at 10 uM after 16 hrs by ELISA
T47D [4] = assay: Activation of HIF-1 in human T47D cells assessed as increase in secreted VEGF production at 10 uM after 16 hrs by ELISA; format: cell-based
Summary of the method: (§3)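 T47D cells treated at 10 μM for 16 h. VEGF protein measured by ELISA in conditioned medium (secreted) or cell lysate (cellular), normalized to cellular protein by micro BCA assay. Untreated medium control; 1,10-phenanthroline positive control. Mean + SD pooled from two independent experiments (n = 3); p < 0.05 versus untreated control flagged.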

T47D [5] = assay: Activation of HIF-1 (unknown origin) transfected in human T47D cells at 10 uM after 16 hrs by luciferase reporter gene assay relative to control; format: cell-based; summary of the method: as §2
T47D [6] = assay: Activation of HIF-1 in human T47D cells assessed as increase in cellular VEGF production at 10 uM after 16 hrs by ELISA; format: cell-based; summary of the method: as §3

SMILES	growth inhibition (GI) (MDA-MB-231)	Activity (T47D [1])	growth inhibition (GI) (T47D [2])	inhibition of growth at 30 µM (T47D [3]) [%]	Activity (T47D (Homo sapiens))	Activity (T47D [4])	Activity (T47D [5]) [%]	Activity (T47D [6])
CC1(C)CCC[C@]2(C)[C@H]3Cc4cc(O)ccc4O[C@@]3(C)CC[C@@H]12	inactive	inactive	inactive					
COC1=CC(=O)C2=C(C[C@@H]3[C@@]4(C)CCCC(C)(C)[C@@H]4CC[C@@]3(C)O2)C1=O	Dose-dependent effect	inactive	Dose-dependent effect					
COC1=CC(=O)C2=C(C[C@]3(O2)[C@@H](C)CC[C@H]2C(C)(C)CCC[C@@]23C)C1=O	Dose-dependent effect	inactive	Dose-dependent effect					
C=C1CCC[C@@]23OC4=C(C[C@]2(C)[C@H](C)CC[C@@]13C)C(=O)C(OC)=CC4=O	Dose-dependent effect	inactive	Dose-dependent effect					
COC(=O)c1cc2c(c(O)c1O)O[C@@]1(C2)[C@@H](C)CC[C@H]2C(C)(C)CCC[C@@]21C	Dose-dependent effect	inactive	Dose-dependent effect					
COC1=CC(=O)C(O)=C(C[C@]2(C)[C@H](C)CC[C@]34C[C@@]3(C)CCC[C@@H]24)C1=O	Dose-dependent effect		Dose-dependent effect	58	Active	Active	1000	Active
c1cnc2c(c1)ccc1cccnc12						Active		Active
C=C1CCC[C@H]2[C@](C)(CC3=C(O)C(=O)C=C(OC)C3=O)[C@@H](C)CC[C@]12C [ILIMAQUINONE]	Dose-dependent effect		Dose-dependent effect	56	Active	Active	930	Active
COC1=CC(=O)C2=C(C[C@]3(C)[C@H](C)CC[C@]45C[C@@]4(C)CCC[C@]53O2)C1=O	Dose-dependent effect	inactive	Dose-dependent effect					
C=C1CCC[C@H]2[C@](C)(CC3=C(O)C(=O)C=C(OC)C3=O)[C@H](C)CC[C@@]12C (relative stereo)	Dose-dependent effect		Dose-dependent effect	60	Active	Active	830	Active
